Test results from ChEMBL document CHEMBL5653632, “PRMT5 inhibition disrupts splicing and stemness in glioblastoma” (Nat Commun, 2021).
Active and inactive are the calls of the source.

Tests used:
G411 = experiment: Antiproliferative activity against human G411 cells at 1 uM incubated for 9 to 12 days by IncuCyte zoom live-cell imaging analysis; format: functional, cell-based; conditions: time 9-12 day
Method in brief: (§1)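 Adherent GSCs were cultured in serum-free medium with EGF and bFGF on poly-L-ornithine/laminin and plated in triplicate in 96-well plates. They were treated at 1 µM, with 1 µM SGC2096 or 0.05% DMSO as controls, for 9–12 days or until DMSO wells were confluent. Medium with drug was refreshed every 5 days. IncuCyte confluence was imaged every 8 h and normalized to each well's initial confluence.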

[1] = biological target: Protein arginine N-methyltransferase 5 (Homo sapiens) (UniProt O14744); experiment: Inhibition of PRMT5 in human G583 cells assessed as reduction in SDMA level at 1 uM after 5 days by Western blot analysis; format: cell-based; conditions: time 5.0 day
Chain of Protein arginine N-methyltransferase 5 (Homo sapiens) (O14744 whole entry): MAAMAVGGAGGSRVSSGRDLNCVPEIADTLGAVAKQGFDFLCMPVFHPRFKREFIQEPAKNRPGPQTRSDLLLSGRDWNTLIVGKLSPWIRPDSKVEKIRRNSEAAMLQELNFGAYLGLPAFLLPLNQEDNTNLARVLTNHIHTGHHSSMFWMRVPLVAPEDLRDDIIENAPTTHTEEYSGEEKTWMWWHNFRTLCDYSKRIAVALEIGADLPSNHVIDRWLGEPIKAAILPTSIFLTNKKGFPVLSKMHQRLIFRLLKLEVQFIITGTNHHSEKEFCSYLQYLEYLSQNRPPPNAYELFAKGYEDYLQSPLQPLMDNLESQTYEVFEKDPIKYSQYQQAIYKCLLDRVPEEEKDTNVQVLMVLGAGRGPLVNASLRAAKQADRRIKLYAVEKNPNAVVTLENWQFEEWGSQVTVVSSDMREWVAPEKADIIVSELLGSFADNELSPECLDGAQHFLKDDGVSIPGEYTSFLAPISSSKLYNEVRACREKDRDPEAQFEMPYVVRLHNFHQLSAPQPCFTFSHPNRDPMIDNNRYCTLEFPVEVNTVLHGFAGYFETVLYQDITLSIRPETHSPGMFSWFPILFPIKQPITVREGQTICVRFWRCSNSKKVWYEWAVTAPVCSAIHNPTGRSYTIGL
Method in brief: (§2)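 Symmetric dimethylarginine on SmB/B' was measured by western blot with IRDye secondary antibodies and infrared imaging.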

G561 = experiment: Antiproliferative activity against human G561 cells at 1 uM incubated for 9 to 12 days by IncuCyte zoom live-cell imaging analysis; format: functional, cell-based; conditions: time 9-12 day; method in brief: as §1
G583 = experiment: Antiproliferative activity against human G583 cells at 1 uM incubated for 9 to 12 days by IncuCyte zoom live-cell imaging analysis; format: functional, cell-based; conditions: time 9-12 day; method in brief: as §1
[2] = biological target: Protein arginine N-methyltransferase 5 (Homo sapiens) (UniProt O14744); experiment: Inhibition of PRMT5 in human G561 cells assessed as reduction in SDMA level at 1 uM after 5 days by Western blot analysis; format: cell-based; conditions: time 5.0 day; method in brief: as §2
[3] = biological target: Protein arginine N-methyltransferase 5 (Homo sapiens) (UniProt O14744); experiment: Inhibition of PRMT5 in human G411 cells assessed as reduction in SDMA level at 1 uM after 5 days by Western blot analysis; format: cell-based; conditions: time 5.0 day; method in brief: as §2

O=C(NC[C@H](O)CN1CCCCC1)c1ccnc(NC2CCC2)c1
inactive: Activity (G411) | inhibition [1] | Activity (G561) | Activity (G583) | inhibition [2] | inhibition [3]
